Laboratory results from ChEMBL document CHEMBL2202970, “Nonsteroidal androgen receptor ligands: versatile syntheses and biological data” (2012).
Calls of active or inactive are those of the source. The calls are words filed in the database; no cut-off is given here.

Experiments:
LNCaP [1] = assay: Cytotoxicity against human LNCAP cells assessed as growth inhibition at 2 to 20 uM after 144 hrs by SRB assay; assay type: functional, cell-based
Summary of the method: (§1)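 LNCaP and AR-overexpressing LNCaP-AR (3–5-fold higher AR) prostate cancer cells were incubated 144 h with scalar concentrations from 0.02 to 20 μM. Sulforhodamine B read-out was used for growth inhibition (IG50) and cytocidal (LC50) values. Results are the average of three independent experiments.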

LNCaP-AR = assay: Cytotoxicity against human LNCaP-AR cells assessed as growth inhibition at 2 to 20 uM after 144 hrs by SRB assay relative to control; assay type: functional, cell-based; summary of the method: as §1
LNCaP [2] = assay: Cytocidal activity in against human LNCAP cells after 144 hrs by SRB assay; assay type: functional; conditions: read-out: LC50 (the source's name); summary of the method: as §1
[3] = Cytocidal activity in human LNCaP-AR cells after 144 hrs by SRB assay; assay type: functional; conditions: read-out: LC50 (the source's name); summary of the method: as §1
LNCaP [4] = assay: Induction of apoptosis in human LNCAP cells at 20 uM after 144 hrs by […]; assay type: functional
[5] = Induction of apoptosis in human LNCaP-AR cells at 20 uM after 144 hrs by propidium iodide staining based flow cytometry analysis; assay type: functional
[6] = target: T1, Androgen receptor (Homo sapiens) (UniProt P10275); assay: Agonist activity at AR receptor in human LNCAP cells at 10 nM to 10 uM by ARE-luciferase reporter gene assay; assay type: functional, cell-based
T1 sequence (whole entry): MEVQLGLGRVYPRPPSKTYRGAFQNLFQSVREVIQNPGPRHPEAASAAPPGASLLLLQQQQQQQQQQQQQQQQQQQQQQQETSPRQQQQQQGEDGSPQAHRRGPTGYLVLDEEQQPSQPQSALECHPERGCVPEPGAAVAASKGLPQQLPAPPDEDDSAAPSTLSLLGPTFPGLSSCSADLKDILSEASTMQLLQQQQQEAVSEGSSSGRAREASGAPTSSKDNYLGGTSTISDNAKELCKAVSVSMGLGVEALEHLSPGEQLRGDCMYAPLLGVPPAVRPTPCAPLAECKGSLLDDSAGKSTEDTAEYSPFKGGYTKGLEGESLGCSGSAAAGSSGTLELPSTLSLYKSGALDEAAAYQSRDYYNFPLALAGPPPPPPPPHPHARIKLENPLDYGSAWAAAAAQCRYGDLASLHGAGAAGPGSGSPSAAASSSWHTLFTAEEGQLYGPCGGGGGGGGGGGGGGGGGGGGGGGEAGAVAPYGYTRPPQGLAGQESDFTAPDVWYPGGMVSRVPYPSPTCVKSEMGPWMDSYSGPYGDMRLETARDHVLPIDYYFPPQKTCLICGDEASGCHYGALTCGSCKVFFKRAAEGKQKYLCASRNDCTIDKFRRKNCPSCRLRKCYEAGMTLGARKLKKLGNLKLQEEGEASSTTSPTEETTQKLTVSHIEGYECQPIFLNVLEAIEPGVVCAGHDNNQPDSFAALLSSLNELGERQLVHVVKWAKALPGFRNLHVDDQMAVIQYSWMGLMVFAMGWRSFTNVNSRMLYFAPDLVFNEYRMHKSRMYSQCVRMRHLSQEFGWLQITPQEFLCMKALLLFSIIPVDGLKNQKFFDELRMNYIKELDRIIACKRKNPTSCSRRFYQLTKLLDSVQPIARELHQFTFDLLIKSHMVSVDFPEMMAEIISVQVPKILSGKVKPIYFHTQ
Summary of the method: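 Androgen-responsive LNCaP cells plated subconfluent (60–70%) in phenol red-free DMEM with 5% charcoal-stripped serum for 48 h, then transfected with 0.3 μg 3416-pTK-TATA-Luc ARE reporter. After 24 h, cells were exposed for 24 h to compounds (10 nM to 10 μM) without or with 10 nM R1881. Lysate luciferase expressed as fold induction; three independent experiments.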

[7] = target: T1, Androgen receptor (Homo sapiens); assay: Antagonist activity at human AR expressed in COS7 cells receptor assessed as inhibition of R1881-induced transcriptional activation at 10 uM by ARE-luciferase reporter gene assay; assay type: functional, cell-based; conditions: COS-7
Summary of the method: (§2)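 AR-negative Cos-7 cells plated subconfluent (60–70%) in phenol red-free DMEM with 5% charcoal-stripped serum for 48 h, then cotransfected with 0.3 μg 3416-pTK-TATA-Luc and 1.5 μg pSG5-hAR or empty pSG5. After 24 h, stimulated 24 h with 10 nM R1881 plus compounds. Lysate luciferase as fold induction; hAR checked by Western blot; three experiments.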

[8] = target: T1, Androgen receptor (Homo sapiens); assay: Antagonist activity at AR receptor in human LNCAP cells assessed as inhibition of R1881-induced transcriptional activation at 10 nM to 10 uM by ARE-uciferase reporter gene assay; assay type: functional, cell-based
Summary of the method: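 LNCaP cells at 60–70% confluence, plated in phenol red-free DMEM with 5% charcoal-stripped serum, then transfected after 48 h with 0.3 μg 3416-pTK-TATA-Luc reporter. 24 h later, stimulated for 24 h with 10 nM R1881 with or without test compound (10 nM–10 μM). Luciferase activity in lysates was expressed as fold induction. Three independent experiments were averaged.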

[9] = Growth inhibition in human LNCaP-AR cells after 144 hrs by SRB assay; assay type: functional; summary of the method: as §1
[10] = target: T1, Androgen receptor (Homo sapiens); assay: Antagonist activity at human AR expressed in COS7 cells receptor assessed as inhibition of androgen-induced transcriptional activation at 10 nM to 10 uM by ARE-luciferase reporter gene assay; assay type: functional, cell-based; conditions: COS-7; summary of the method: as §2

C[C@@]1(CS(=O)(=O)c2ccc(F)cc2)NC(=S)N(c2ccc(C#N)c(C(F)(F)F)c2)C1=O
growth inhibition (GI) (LNCaP [1]): Active

C[C@@]1(CS(=O)(=O)c2ccc(F)cc2)NC(=O)N(c2ccc(C#N)c(C(F)(F)F)c2)C1=O
growth inhibition (GI) (LNCaP [1]): Active

Cc1ccc(S(=O)(=O)N[C@@](C)(CS(=O)(=O)c2ccc(F)cc2)C(=O)Nc2ccc(C#N)c(C(F)(F)F)c2)cc1
growth inhibition (GI) (LNCaP [1]): Active

C[C@]1(CS(=O)(=O)c2ccc(F)cc2)NC(=S)N(c2ccc(C#N)c(C(F)(F)F)c2)C1=O
growth inhibition (GI) (LNCaP [1]): Active

C[C@]1(CS(=O)(=O)c2ccc(F)cc2)NC(=O)N(c2ccc(C#N)c(C(F)(F)F)c2)C1=O
growth inhibition (GI) (LNCaP [1]): Active

Cc1ccc(S(=O)(=O)N[C@](C)(CS(=O)(=O)c2ccc(F)cc2)C(=O)Nc2ccc(C#N)c(C(F)(F)F)c2)cc1
growth inhibition (GI) (LNCaP [1]): Active | growth inhibition (GI) (LNCaP-AR): Active | CC50 (LNCaP [2]): 18.3 µM | CC50 [3]: 18.3 µM | Activity (LNCaP [4]): 80.5% | Activity [5]: 91.6% | Activity [6]: inactive | inhibition [7]: Active | inhibition [8]: Active

C[C@](O)(CS(=O)(=O)c1ccc(F)cc1)C(=O)Nc1ccc(C#N)c(C(F)(F)F)c1 [(R)-BICALUTAMIDE]
growth inhibition (GI) (LNCaP [1]): Active | growth inhibition (GI) (LNCaP-AR): inactive | CC50 (LNCaP [2]): < 1.8 µM | IG50 [9]: <1.8 µM | Activity (LNCaP [4]): 2.1% | Activity [5]: 2.1%

C[C@@]1(COc2ccc(C#N)cc2)NC(=O)N(c2ccc(C#N)c(C(F)(F)F)c2)C1=O
Activity [10]: inactive | Activity [6]: inactive

C[C@](N)(CS(=O)(=O)c1ccc(F)cc1)C(=O)Nc1ccc(C#N)c(C(F)(F)F)c1
growth inhibition (GI) (LNCaP [1]): Active

C[C@@](N)(CS(=O)(=O)c1ccc(F)cc1)C(=O)Nc1ccc(C#N)c(C(F)(F)F)c1
growth inhibition (GI) (LNCaP [1]): Active

C[C@](N)(COc1ccc(C#N)cc1)C(=O)Nc1ccc(C#N)c(C(F)(F)F)c1
Activity [10]: Active | inhibition [7]: inactive

CC(C)(C)S(=O)(=O)N[C@@](C)(CS(=O)(=O)c1ccc(F)cc1)C(=O)Nc1ccc(C#N)c(C(F)(F)F)c1
growth inhibition (GI) (LNCaP [1]): Active

CC(C)(C)S(=O)(=O)N[C@](C)(CS(=O)(=O)c1ccc(F)cc1)C(=O)Nc1ccc(C#N)c(C(F)(F)F)c1
growth inhibition (GI) (LNCaP [1]): Active | growth inhibition (GI) (LNCaP-AR): Active
